From ChEMBL document CHEMBL1156973, “(-)-Carbodine: enantiomeric synthesis and in vitro antiviral activity against various strains of influenza virus including H5N1 (avian influenza) and novel 2009 H1N1 (swine flu)” (Bioorg Med Chem Lett, 2010)

Assays:
Influenza A virus [1] = experiment: Antiviral activity against Influenza A virus Wisconsin/67/2005/H3N2 infected MDCK cells after 3 days by virus yield reduction assay; format: functional, Influenza A virus (A/Wisconsin/67/2005(H3N2)); conditions: Influenza A virus, MDCK, 72 h
Outline: (§1)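 Yield reduction assay: MDCK cells got serial compound dilutions and ≤300 CCID50 virus, in triplicate. Progeny virus was titrated. EC90 is the concentration reducing the infectious titer by 90%, as the mean of triplicates.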

Influenza A virus [2] = experiment: Antiviral activity against Influenza A virus Vietnam/1203/ 2004H/H5N1 infected MDCK cells assessed as inhibition of virus-induced cytopathic effect after 3 days; format: functional, organism-based, A/Viet Nam/1203/2004(H5N1)
[3] = Selectivity ratio of IC50 for MDCK cells to EC50 for inhibition of virus-induced cytopathic effect of Influenza A virus Wisconsin/67/2005/H3N2; format: cell-based; conditions: dog, MDCK cells; read-out: Ratio IC50/EC50
Outline: (§2)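 IC50 (50% inhibition of uninfected MDCK cells) divided by EC50 (concentration reducing virus-induced CPE by 50%, scored visually), both from replicate serial-dilution assays.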

[4] = test system: Influenza A virus (A/Puerto Rico/8/1934(H1N1)); experiment: Antiviral activity against Influenza A virus Solomon Islands/03/2006/H1N1 infected MDCK cells after 3 days by virus yield reduction assay; format: functional, Influenza A virus (A/Solomon Islands/3/2006(H1N1)); conditions: Influenza A virus, MDCK, 72 h; outline: as §1
[5] = Selectivity ratio of IC50 for MDCK cells to EC90 for Influenza A virus Solomon Islands/03/2006/H1N1 by virus yield reduction assay; format: ADME, cell-based; conditions: dog, MDCK cells
Outline: (§3)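 IC50 (50% inhibition of uninfected MDCK cells) divided by EC90 (concentration reducing the infectious virus titer by 90% in the yield reduction assay).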

[6] = Antiviral activity against Influenza A virus Solomon Islands/03/2006/H1N1 infected MDCK cells assessed as inhibition of virus-induced cytopathic effect after 3 days; format: functional, organism-based, Influenza A virus (A/Solomon Islands/3/2006(H1N1))
Outline: (§4)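 Triplicate MDCK (ATCC CCL-34) wells got serial dilutions of compound. They were then inoculated with ≤300 CCID50, enough for ~100% CPE in control wells within 3 days, using the same inoculum for all replicates. CPE was scored visually. EC50 is the concentration reducing CPE by 50%, as the mean of triplicates.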

Influenza A virus [7] = experiment: Antiviral activity against Influenza A virus California/07/2009 /H1N1 infected MDCK cells after 3 days by virus yield reduction assay; format: functional, A/California/07/2009(H1N1); conditions: Influenza A virus, A/California/07/2009(H1N1), MDCK, 72 h
Influenza A virus [8] = experiment: Antiviral activity against Influenza A virus Vietnam/1203/ 2004H/H5N1 infected MDCK cells after 3 days by virus yield reduction assay; format: functional, A/Viet Nam/1203/2004(H5N1)
[9] = Selectivity ratio of IC50 for MDCK cells to EC90 for Influenza A virus Wisconsin/67/2005/H3N2 by virus yield reduction assay; format: ADME, cell-based; conditions: dog, MDCK cells; outline: as §3
[10] = Selectivity ratio of IC50 for MDCK cells to EC50 for inhibition of virus-induced cytopathic effect of Influenza A virus Duck/MN/1525/81/H5N1; format: cell-based; conditions: dog, MDCK cells; read-out: Ratio IC50/EC50; outline: as §2
Influenza A virus [11] = experiment: Antiviral activity against Influenza A virus California/07/2009 /H1N1 infected MDCK cells after 42 to 46 hrs by neutral red dye uptake assay; format: functional, organism-based, A/California/07/2009(H1N1); conditions: Influenza A virus, A/California/07/2009(H1N1), MDCK
Influenza A virus [12] = experiment: Antiviral activity against Influenza A virus Wisconsin/67/2005/H3N2 infected MDCK cells assessed as inhibition of virus-induced cytopathic effect after 3 days; format: functional, organism-based, Influenza A virus (A/Wisconsin/67/2005(H3N2)); conditions: Influenza A virus, MDCK, 72 h; outline: as §4
H5N1 subtype [13] = experiment: Antiviral activity against Influenza A virus Gull/PA/4175/83/H5N1 infected MDCK cells after 3 days by virus yield reduction assay; format: functional, Influenza A virus (A/gull/Pennsylvania/4175/83(H5N1)); conditions: 72 h
H5N1 subtype [14] = experiment: Antiviral activity against Influenza A virus Hong Kong/213/2003/H5N1 infected MDCK cells after 42 to 46 hrs by neutral red dye uptake assay; format: functional, organism-based, Influenza A virus (A/Hong Kong/213/2003(H5N1))
Influenza A virus [15] = experiment: Antiviral activity against Influenza A virus Vietnam/1203/ 2004H/H5N1 infected MDCK cells after 42 to 46 hrs by neutral red dye uptake assay; format: functional, organism-based, A/Viet Nam/1203/2004(H5N1); conditions: Influenza A virus, A/Viet Nam/1203/2004(H5N1), MDCK
[16] = Selectivity ratio of IC50 for MDCK cells to EC50 for inhibition of virus-induced cytopathic effect of Influenza A virus Vietnam/1203/ 2004H/H5N1; format: cell-based; conditions: dog, MDCK cells; read-out: Ratio IC50/EC50; outline: as §2
[17] = Selectivity ratio of IC50 for MDCK cells to EC90 for Influenza A virus California/07/2009 /H1N1 by virus yield reduction assay; format: ADME, cell-based; conditions: dog, MDCK cells; outline: as §3
Influenza A virus [18] = experiment: Antiviral activity against Influenza A virus Wisconsin/67/2005/H3N2 infected MDCK cells after 42 to 46 hrs by neutral red dye uptake assay; format: functional, organism-based, Influenza A virus (A/Wisconsin/67/2005(H3N2))
Outline: (§5)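 Triplicate MDCK wells got serial compound dilutions, then ≤300 CCID50 of virus, with the same inoculum for all replicates. Antiviral effect was read by neutral red dye uptake. EC50 is the concentration giving 50% inhibition of the virus effect, as the mean of triplicates.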

H5N1 subtype [19] = experiment: Antiviral activity against Influenza A virus Duck/MN/1525/81/H5N1 infected MDCK cells after 42 to 46 hrs by neutral red dye uptake assay; format: functional, organism-based, Influenza A virus (A/duck/Minnesota/1525/1981(H5N1))
Influenza B virus [20] = experiment: Antiviral activity against Influenza B virus Malaysia/2506/2004 infected MDCK cells assessed as inhibition of virus-induced cytopathic effect after 3 days; format: functional, organism-based, B/Malaysia/2506/2004; conditions: Influenza B virus, B/Malaysia/2506/2004, MDCK, 72 h; outline: as §4
H5N1 subtype [21] = experiment: Antiviral activity against Influenza A virus Gull/PA/4175/83/H5N1 infected MDCK cells after 42 to 46 hrs by neutral red dye uptake assay; format: functional, organism-based, Influenza A virus (A/gull/Pennsylvania/4175/83(H5N1)); conditions: Influenza A virus, MDCK
Influenza B virus [22] = experiment: Antiviral activity against Influenza B virus Malaysia/2506/2004 infected MDCK cells after 3 days by virus yield reduction assay; format: functional, B/Malaysia/2506/2004; outline: as §1
H5N1 subtype [23] = experiment: Antiviral activity against Influenza A virus Duck/MN/1525/81/H5N1 infected MDCK cells after 3 days by virus yield reduction assay; format: functional, Influenza A virus (A/duck/Minnesota/1525/1981(H5N1)); conditions: Influenza A virus, MDCK, 72 h
[24] = Selectivity ratio of IC50 for MDCK cells to EC50 for inhibition of virus-induced cytopathic effect of Influenza A virus California/07/2009 /H1N1; format: cell-based; conditions: dog, MDCK cells; read-out: Ratio IC50/EC50; outline: as §2
[25] = Selectivity ratio of IC50 for MDCK cells to EC50 for inhibition of virus-induced cytopathic effect of Influenza A virus Solomon Islands/03/2006/H1N1; format: cell-based; conditions: dog; for selectivity ratio: MDCK cells, read-out: Ratio IC50/EC50; outline: as §2
[26] = test system: Influenza A virus (A/Puerto Rico/8/1934(H1N1)); experiment: Antiviral activity against Influenza A virus Solomon Islands/03/2006/H1N1 infected MDCK cells after 42 to 46 hrs by neutral red dye uptake assay; format: functional, organism-based, Influenza A virus (A/Solomon Islands/3/2006(H1N1)); outline: as §5
[27] = Selectivity ratio of IC50 for MDCK cells to EC50 for Influenza A virus Gull/PA/4175/83/H5N1 by neutral red dye uptake assay; format: ADME, cell-based; conditions: dog, MDCK cells; read-out: Ratio IC50/EC50
Outline: (§6)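 Neutral red uptake in MDCK cells: IC50 (50% inhibition of uninfected cells) divided by EC50 (50% inhibition of virus effect), both from replicate serial-dilution assays.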

H5N1 subtype [28] = experiment: Antiviral activity against Influenza A virus Duck/MN/1525/81/H5N1 infected MDCK cells assessed as inhibition of virus-induced cytopathic effect after 3 days; format: functional, organism-based, Influenza A virus (A/duck/Minnesota/1525/1981(H5N1)); conditions: Influenza A virus, MDCK, 72 h
[29] = Selectivity ratio of IC50 for MDCK cells to EC50 for Influenza B virus Malaysia/2506/2004 by neutral red dye uptake assay; format: ADME, cell-based; conditions: dog, MDCK cells; read-out: Ratio IC50/EC50; outline: as §6
[30] = Selectivity ratio of IC50 for MDCK cells to EC50 for Influenza A virus Solomon Islands/03/2006/H1N1 by neutral red dye uptake assay; format: ADME, cell-based; conditions: dog; for selectivity ratio: MDCK cells, read-out: Ratio IC50/EC50; outline: as §6
[31] = Selectivity ratio of IC50 for MDCK cells to EC50 for inhibition of virus-induced cytopathic effect of Influenza A virus Gull/PA/4175/83/H5N1; format: cell-based; conditions: dog, MDCK cells; read-out: Ratio IC50/EC50; outline: as §2
[32] = Influenza A virus, A/Viet Nam/1203/2004(H5N1), MDCK
[33] = Influenza B virus, B/Malaysia/2506/2004, MDCK, 72 h

Row | Structure (SMILES) | EC90 (Influenza A virus [1]) | selectivity ratio [3] | EC90 [4] | selectivity ratio [5] | EC90 (Influenza A virus [7]) | selectivity ratio [9] | selectivity ratio [10] | EC50 (Influenza A virus [11]) | EC50 (Influenza A virus [12]) | EC90 (H5N1 subtype [13]) | EC50 (Influenza A virus [15]) | selectivity ratio [16] | selectivity ratio [17] | EC50 (Influenza B virus [20]) | EC50 (H5N1 subtype [21]) | EC90 (H5N1 subtype [23]) | selectivity ratio [24] | selectivity ratio [27] | EC50 (H5N1 subtype [28]) | selectivity ratio [29] | further results
1 | Nc1ccn([C@@H]2C[C@H](CO)[C@@H](O)[C@H]2O)c(=O)n1 | 2.5 µM | > 259 | 1.3 µM | > 318 | 3.8 µM | > 166 | > 230 | 1.6 µM | 1.6 µM | 1.6 µM | 1.5 µM | > 518 | > 109 | 0.6 µM | 1 µM | 10.5 µM | > 318 | > 414 | 1.8 µM | > 518 | EC50 (Influenza A virus [2]; [32]): 0.8 µM; EC50 ([6]; mdck): 0.7 µM; EC90 (Influenza A virus [8]): 5.7 µM; EC50 (H5N1 subtype [14]; mdck): 0.8 µM; EC50 (Influenza A virus [18]; mdck): 2 µM; EC50 (H5N1 subtype [19]; mdck): 2 µM; EC90 (Influenza B virus [22]): 1.5 µM; Ratio IC50/EC50 ([25]; mdck): > 591; EC50 ([26]; mdck): 0.6 µM; Ratio IC50/EC50 ([30]; mdck): > 690; selectivity ratio [31]: > 518
2 | Nc1ccn([C@H]2C[C@@H](CO)[C@H](O)[C@@H]2O)c(=O)n1 | > 41 µM | < 10 | > 41 µM | < 10 | > 414 µM | < 10 | 1 | > 414 µM | > 41 µM | > 41 µM | > 41 µM | < 10 | 1 | > 41 µM | > 41 µM | > 414 µM | 1 | < 10 | > 414 µM | < 10 | EC50 (Influenza A virus [2]; [32]): > 41 µM; EC50 ([6]; Influenza A virus, MDCK, 72 h): > 41 µM; EC90 (Influenza A virus [8]; [32]): > 41 µM; EC50 (H5N1 subtype [14]; Influenza A virus, MDCK): > 41 µM; EC50 (Influenza A virus [18]; Influenza A virus, MDCK): > 41 µM; EC50 (H5N1 subtype [19]; Influenza A virus, MDCK): > 414 µM; EC90 (Influenza B virus [22]; [33]): > 41 µM; selectivity ratio [25]: < 10; EC50 ([26]; Influenza A virus, MDCK): > 41 µM; selectivity ratio [30]: < 10; selectivity ratio [31]: < 10
3 | NC(=O)c1ncn([C@@H]2O[C@H](CO)[C@@H](O)[C@H]2O)n1 [RIBAVIRIN] | 21.7 µM | > 80 | 27 µM | > 49 | 13 µM | > 60 | > 37 | 19.4 µM | 16.4 µM | 20.3 µM | 13.9 µM | > 156 | > 101 | 10.2 µM | 27.4 µM | 43.6 µM | > 117 | > 48 | 35.4 µM | > 67 | EC50 (Influenza A virus [2]; mdck): 8.4 µM; EC50 ([6]; Influenza A virus, MDCK, 72 h): 23.3 µM; EC90 (Influenza A virus [8]; [32]): 11.6 µM; EC50 (H5N1 subtype [14]; Influenza A virus, MDCK): 9.4 µM; EC50 (Influenza A virus [18]; Influenza A virus, MDCK): 20.2 µM; EC50 (H5N1 subtype [19]; Influenza A virus, MDCK): 32.5 µM; EC90 (Influenza B virus [22]; [33]): 22.2 µM; selectivity ratio [25]: > 56; EC50 ([26]; Influenza A virus, MDCK): 25.1 µM; selectivity ratio [30]: > 52; selectivity ratio [31]: > 55
